Data from PMC2873069 (The journal of maternal-fetal & neonatal medicine : the …, 2010).
Entries after “also recorded” stand apart in the source; their conditions may differ. Read-outs that look alike come from different tables or passages of the source. Each block holds one compound with its values, some of them ahead of it.

How the values were obtained:
[1] = test system: term human placental lobule; assay type: in vitro ADME; details: for fetal/maternal concentration ratio: HSA 30 mg/ml
[2] = cited from earlier work
[3] = test system: perfused placental tissue; assay: Effect of bupropion on placental tissue viability; design: species or system human; details: for effect on placental viability and functional parameters: 150 ng/ml and 450 ng/ml bupropion
[4] = cited from earlier work; for pharmacologic activity: hepatic metabolites
placental tissue enzymes = assay: Metabolism of bupropion by placental tissue during perfusion; details: end of 4 hours of perfusion
[5] = assay type: physicochemical
Summary of the method: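 Test compound as the [3H] form recirculated for 4 h through the closed perfusion circuit (glassware, teflon tubing, tygon peristaltic-pump tubing) without placenta, in M199 with dextran 40, heparin, gentamicin, sulfamethoxazole and trimethoprim at 37 °C. Run without and with human serum albumin at 30 mg/mL. Loss of radiolabel from the medium was tracked over 4 h.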

[6] = end of 4-hour perfusion, independent of initial concentration
[7] = bupropion 150 ng/mL, 4 hours of perfusion
[8] = bupropion 450 ng/mL, 4 hours of perfusion

Compound: Cc1cc(=O)n(-c2ccccc2)n1C [AP, antipyrine]
- transplacental transfer to the fetal circuit ([1]; antipyrine 20 μg/mL co-transfused marker, 4 hours): approximately 50%
- binding to plasma proteins and human serum albumin [2]: minimal binding

- decline in concentration in the maternal circuit (shape) ([1]; 150 ng/ml, 4 hours): biphasic
- time at which equilibrium was achieved in the fetal circuit ([1]; 150 ng/ml, from time 0): 180 min
- fetal circuit concentration as % of initial concentration ([1]; 450 ng/ml, end of 4 hours): 23 ± 2%
- fetal/maternal concentration ratio ([1]; bupropion 150 ng/ml in maternal circuit, end of 4-hour perfusion): 1.07 ± 0.22
- fetal/maternal concentration ratio ([1]; bupropion 450 ng/ml in maternal circuit, end of 4-hour perfusion): 1.00 ± 0.14
- fraction of drug remaining in the maternal circuit [1, 6]: 32 ± 5%
- fraction of drug retained by placental tissue [1, 6]: 48 ± 6%
- concentration in the fetal circuit at the end of the experiment ([1]; initial maternal concentration 150 ng/ml, 4 hours): 35 ± 4 ng/mL
- concentration in the fetal circuit at the end of the experiment ([1]; initial maternal concentration 450 ng/ml, 4 hours): 104 ng/mL
Compound: CC(NC(C)(C)C)C(=O)c1cccc(Cl)c1 (centres unmarked) [bupropion]
- effect on placental viability and functional parameters [3]: did not affect; also recorded: do not adversely affect
- O2 consumption, % of control period [3, 7]: 114 ± 37%
- O2 consumption, experimental period [3, 7]: 6.6 ± 1.6 mL/min/kg
- O2 transfer, % control period [3, 7]: 56 ± 21%
- O2 transfer, experimental period [3, 7]: 0.22 ± 0.1 mL/min/kg
- O2 consumption, % of control period [3, 8]: 98 + 38%
- O2 consumption, experimental period [3, 8]: 3.7 + 1.2 mL/min kg
- O2 transfer, % control period [3, 8]: 43 + 16%
- release of hCG at the end of the experimental period (control period = 100%) ([3]; bupropion transfused in presence of HSA): 94 ± 12%
- octanol/water partition coefficient ([2]; no reference given): 3.21
- pKa ([2]; no reference given): 7.6

Compound: CC(NC(C)(C)C)C(O)c1cccc(Cl)c1 (centres unmarked) [erythrohydrobupropion]
- pharmacologic activity [4]: very low activity

Compound: C[C@H]1NC(C)(C)CO[C@]1(O)c1cccc(Cl)c1 [hydroxybupropion]
- pharmacologic activity relative to the parent compound ([4]; hepatic metabolite): ~50%

Compound: C[C@H](NC(C)(C)C)[C@@H](O)c1cccc(Cl)c1 [threohydrobupropion]
- effect on placental viability and functional parameters [3]: do not adversely affect
- pharmacologic activity [4]: very low activity
- ratio of metabolite to parent drug in placental tissue (placental tissue enzymes): 0.06
- ratio of metabolite to parent drug in the fetal circuit (placental tissue enzymes): 0.07
- ratio of metabolite to parent drug in the maternal circuit (placental tissue enzymes): 0.08

Compound: [^3H]-bupropion
- binding to glassware and teflon tubing ([5]; 4 hours recirculation in absence of placenta): negligible
- decline of initial amount in the medium ([5]; 4 hours recirculation in absence of placenta, no HSA): 40%
- reduction of binding to tygon tubing ([5]; after addition of 30 mg/mL HSA to the perfusion medium): 25%
